According to ChEMBL document CHEMBL1150357, “Synthesis and preliminary evaluation of some substituted coumarins as anticonvulsant agents” (Bioorg Med Chem, 2008):

Columns and labels:
Mus musculus [1] = assay: Anticonvulsant activity in Albino mouse assessed as protection against pentylenetetrazole-induced seizures at 100 mg/kg, ip administered 1 hr before pentylenetetrazole challenge; format: functional; conditions: route intraperitoneal
Outline: (§1)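 Male albino mice (25–30 g), housed in groups of 10 and acclimated ≥2 days with free food and water. Test agent suspended in water with 2% Tween 80 and given ip. PTZ 112 mg/kg ip injected 1 h later. Mice without generalized convulsions scored as protected, expressed as % protection. PD50 by log-linear regression of dose-response across 50, 100, 200 mg/kg.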

Mus musculus [2] = assay: Anticonvulsant activity in Albino mouse assessed as protection against pentylenetetrazole-induced seizures at 10 mg/kg, ip administered 1 hr before pentylenetetrazole challenge; format: functional; conditions: route intraperitoneal
Outline: (§2)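 Male albino mice (25–30 g), housed 10 per group and acclimated for at least 2 days. Dosed ip, suspended in water with 2% Tween 80. Pentylenetetrazole 112 mg/kg ip given 1 h later. Mice without generalized convulsions counted as protected; reported as % protection.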

Mus musculus [3] = assay: Anticonvulsant activity in ip dosed Albino mouse assessed as protection against pentylenetetrazole-induced seizures administered 1 hr before pentylenetetrazole challenge; format: functional; conditions: read-out: PD50
Outline: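 PTZ model in male albino mice (25–30 g), 10 per group. Test agents suspended in water with 2% Tween 80 and given ip at graded doses (50, 100, 200 mg/kg). Pentylenetetrazole 112 mg/kg ip given 1 h later. Absence of generalized convulsions scored as protection. PD50 obtained by log-linear regression of dose–response curves.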

Mus musculus [4] = assay: Anticonvulsant activity in Albino mouse assessed as protection against pentylenetetrazole-induced seizures at 30 mg/kg, ip administered 1 hr before pentylenetetrazole challenge; format: functional; conditions: route intraperitoneal; outline: as §2
Mus musculus [5] = assay: Anticonvulsant activity in Albino mouse assessed as protection against pentylenetetrazole-induced seizures at 20 mg/kg, ip administered 1 hr before pentylenetetrazole challenge; format: functional; conditions: route intraperitoneal; outline: as §2
Mus musculus [6] = assay: Anticonvulsant activity against strychnine-induced seizures in Albino mouse assessed as survival time at 100 mg/kg, po administered 1 hr before strychnine challenge; format: functional
Mus musculus [7] = assay: Anticonvulsant activity in Albino mouse assessed as protection against pentylenetetrazole-induced seizures at 50 mg/kg, ip administered 1 hr before pentylenetetrazole challenge; format: functional; conditions: route intraperitoneal; outline: as §1
Mus musculus [8] = assay: Toxicity against Albino mouse assessed as mortality at 3200 mg/kg after 24 hrs; format: organism-based; set-up: dose 3200 mg/kg; conditions: in vivo
Outline: (§3)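 Male albino mice (25–30 g), groups of 8. Single injected doses at equal log intervals (400, 800, 1600, 3200 mg/kg), bracketed by preliminary no-kill and LD100 doses. Deaths counted at 24 h. LD50 calculated by the Spearman–Karber method.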

Mus musculus [9] = assay: Toxicity against Albino mouse assessed as mortality at 400 mg/kg after 24 hrs; format: organism-based; set-up: dose 400 mg/kg; conditions: in vivo; outline: as §3
[10] = Dissociation constant, pKa of the compound; format: physicochemical
Outline: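 Spectrophotometric pKa. Spectra of ionized and unionized forms recorded in 0.1 M HCl and 0.1 M NaOH with DMF. Absorbance read at the wavelength of maximal difference in phosphate buffer (Na2HPO4/KH2PO4, 0.15 M) with DMF at pH 7.6, 7.4, 7 and 6.8. pKa = pH + log[(Ai−A)/(A−Au)], averaged with SD.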

Mus musculus [11] = assay: Anticonvulsant activity in Albino mouse assessed as protection against pentylenetetrazole-induced seizures at 200 mg/kg, ip administered 1 hr before pentylenetetrazole challenge; format: functional; conditions: route intraperitoneal; outline: as §1
[12] = Toxicity against Albino mouse assessed as mortality after 24 hrs; format: organism-based; conditions: in vivo; outline: as §3

Row | Structure (SMILES) | Activity (Mus musculus [1]) | Survival (Mus musculus [6]) | further results
1 | CCOC(=O)c1s/c(=N/c2ccc3oc(=O)ccc3c2)n(C)c1C | 0% |  | 
2 | CCC1(c2ccccc2)C(=O)NC(=O)NC1=O [PHENOBARBITAL] |  |  | Activity (Mus musculus [2]): 40%; ED50 (Mus musculus [3]): 16 mg/kg; Activity (Mus musculus [4]): 90%; Activity (Mus musculus [5]): 70%
3 | CCOC(=O)c1s/c(=N/c2ccc3oc(=O)ccc3c2)n(C2CCCCC2)c1C | 60% | 3.14 min | 
4 | CCN1C(=O)/C(=C/c2ccc(Cl)cc2)S/C1=N/c1ccc2oc(=O)ccc2c1 |  | 5.18 min | 
5 | O=c1ccc2cc(NC(=S)Nc3ccc(Cl)cc3)ccc2o1 | 20% | 5.33 min | 
6 | CCOC(=O)c1s/c(=N/c2ccc3oc(=O)ccc3c2)n(CC)c1C | 80% | 5 min | Activity (Mus musculus [7]): 30%; Activity (Mus musculus [8]): Toxic; ED50 (Mus musculus [3]): 95 mg/kg; Activity (Mus musculus [9]): Non-toxic; pKa [10]: 7.44; Activity (Mus musculus [11]): 90%; LD50 at 24 h [12]: 1450 mg/kg
7 | CNc1nc2ccc3oc(=O)ccc3c2s1 | 0% |  | 
8 | CCCN1C(=O)CS/C1=N/c1ccc2oc(=O)ccc2c1 |  | 5.4 min | 
9 | O=C(CCl)Nc1nc2ccc3oc(=O)ccc3c2s1 | 0% | 4.4 min | 
10 | COc1ccc(-c2cs/c(=N/c3ccc4oc(=O)ccc4c3)n2-c2ccc(Cl)cc2)cc1 | 30% |  | 
11 | CCN1C(=O)/C(=C/c2ccc([N+](=O)[O-])cc2)S/C1=N/c1ccc2oc(=O)ccc2c1 | 30% | 4.85 min | 
12 | CCn1c(-c2ccc(OC)cc2)cs/c1=N/c1ccc2oc(=O)ccc2c1 | 60% | 7.55 min | Activity (Mus musculus [7]): 20%; ED50 (Mus musculus [3]): 138 mg/kg; pKa [10]: 7.63; Activity (Mus musculus [11]): 60%
13 | CCn1c(-c2ccc(Br)cc2)cs/c1=N/c1ccc2oc(=O)ccc2c1 | 30% | 8.36 min | 
14 | CCN1C(=O)CS/C1=N/c1ccc2oc(=O)ccc2c1 | 30% |  | 
15 | O=c1ccc2cc(NC(=S)NC3CCCCC3)ccc2o1 | 30% | 5.02 min | 
16 | O=C1NC(=O)C(c2ccccc2)(c2ccccc2)N1 [PHENYTOIN] |  | 13.8 min | 
17 | COc1ccc(-c2cs/c(=N/c3ccc4oc(=O)ccc4c3)n2C2CCCCC2)cc1 | 20% | 4.5 min | 
18 | CCNc1nc2ccc3oc(=O)ccc3c2s1 |  | 6.26 min | 
19 | CCNC(=S)Nc1ccc2oc(=O)ccc2c1 | 60% | 3.92 min | Activity (Mus musculus [7]): 20%; ED50 (Mus musculus [3]): 125 mg/kg; pKa [10]: 5.62; Activity (Mus musculus [11]): 70%
20 | O=C1CS/C(=N/c2nc3ccc4oc(=O)ccc4c3s2)N1 | 40% | 5.44 min | 
